The nature of data set [1]: Biodistribution in uterus of athymic NCr mouse xenografted with human OVCAR-3 cells assessed per gram of tissue at 1.12 uCi, ip after 72 hrs by gamma counting. The format is ADME, organism-based. The note with it: in vivo. (Xenograft models place foreign cells or tissue in a host animal.)
Data set [2] is described as follows: Ratio of drug level in tumor to spleen in athymic NCr mouse xenografted with human OVCAR-3 cells at 180 uCi, ip administered 9 days after tumor implantation as six fractionated doses every 4 days measured after 72 hrs by gamma counting. The format is ADME, organism-based. To be noted: in vivo.
Data set [3] in a line: Biodistribution in peritoneum of athymic NCr mouse xenografted with human OVCAR-3 cells at 1.12 uCi, ip after 1.5 hrs by gamma counting. The format is ADME, organism-based. To be noted: in vivo.
Data set [4] is described as follows: Ratio of drug level in tumor to liver in athymic NCr mouse xenografted with human OVCAR-3 cells at 180 uCi, ip administered 9 days after tumor implantation as six fractionated doses every 4 days measured after 72 hrs by gamma counting. The format is ADME, organism-based. To be noted: in vivo.
For data set [5], the system named is LNCaP. Briefly: Cellular uptake in single-cell suspension of nonproliferating human LNCAP cells expressing androgen receptor assessed as increase in cellular retention at 0.37 uCi/mL after 5 to 16 hrs by gamma counting. The format is ADME, cell-based. In short, it runs like this:
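Low-passage LNCaP held as single-cell suspension (non-proliferating) in RPMI-1640 with radioligand at 0.03 or 0.37 μCi/mL; whole-cell and nuclear radioactivity measured over time.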

Data set [6] can be described thus: Ratio of drug level in tumor to blood in athymic NCr mouse xenografted with human OVCAR-3 cells at 180 uCi, ip administered 9 days after tumor implantation as six fractionated doses every 4 days measured after 72 hrs by gamma counting. The format is ADME, organism-based. The note with it: tumour.
The nature of data set [7]: Ratio of drug level in tumor to spleen in athymic NCr mouse xenografted with human OVCAR-3 cells at 180 uCi, ip administered 9 days after tumor implantation as six fractionated doses every 4 days measured after 48 hrs by gamma counting. The note with it: in vivo. The format is ADME, organism-based.
Data set [8] can be described thus: Clearance in peritoneum of athymic NCr mouse xenografted with human OVCAR-3 cells assessed as half life at 1.12 uCi, ip by gamma counting. The note with it: in vivo. The format is ADME, organism-based. In short, it runs like this:
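Peritoneal clearance measured in athymic NCr-nu/nu mice bearing intraperitoneal NIH:OVCAR-3 xenografts after an ip dose of the 125I compound. The peritoneal cavity was lavaged, and 125I was counted in the lavage and in the recovered tumor cells. Half-lives were estimated from the clearance curves.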

A short description of data set [9]: Stability in rabbit serum assessed as half life at 10 to 20 uCi/mL by size-exclusion HPLC analysis. The format is ADME, cell-free, Oryctolagus cuniculus. The gist of the method: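 The compound was incubated with rabbit or human serum at ambient temperature, and aliquots were taken at 1, 5 and 24 h. Aliquots were run on size-exclusion HPLC (TSK3000; 0.1 M potassium phosphate/0.1 M Na2SO4, pH 6.8, then an acetonitrile gradient). Extracts were run on C18 reversed-phase HPLC (water/acetonitrile with 0.07% TFA). Half-lives came from a monoexponential fit.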

Data set [10] has as its target T1, Sex hormone-binding globulin (Oryctolagus cuniculus, UniProt P15196).
T1 sequence (P15196 whole entry): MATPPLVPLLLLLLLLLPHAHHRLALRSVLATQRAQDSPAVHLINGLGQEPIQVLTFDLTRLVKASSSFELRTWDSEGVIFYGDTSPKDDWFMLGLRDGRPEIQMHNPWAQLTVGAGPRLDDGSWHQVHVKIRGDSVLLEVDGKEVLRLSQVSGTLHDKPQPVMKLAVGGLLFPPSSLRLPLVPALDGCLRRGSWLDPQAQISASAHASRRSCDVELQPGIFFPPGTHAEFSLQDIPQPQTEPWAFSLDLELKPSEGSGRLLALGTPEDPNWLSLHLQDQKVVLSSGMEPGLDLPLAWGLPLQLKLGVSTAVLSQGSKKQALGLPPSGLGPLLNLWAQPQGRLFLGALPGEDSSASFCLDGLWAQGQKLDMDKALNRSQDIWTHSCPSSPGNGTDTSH
Kind of data set: Binding affinity to rabbit sex hormone binding globulin at 10 to 20 uCi/mL after 60 mins by reversed phase HPLC analysis. The format is ADME. To be noted: 1 h.

Data set [11] in a line: Ratio of drug level in tumor to uterus in athymic NCr mouse xenografted with human OVCAR-3 cells at 180 uCi, ip administered 9 days after tumor implantation as six fractionated doses every 4 days measured after 24 hrs by gamma counting. The format is ADME, organism-based. To be noted: in vivo.
Data set [12] is described as follows: Chemical stability in RPMI-1640 serum-free medium assessed as intact compound remaining at 12.2 uCi up to 6 hrs by HPLC analysis. The note with it: read-out: Stability. The format is physicochemical.
For data set [13], the target named is T2, Sex hormone-binding globulin (Homo sapiens, UniProt P04278).
T2 sequence (P04278 whole entry): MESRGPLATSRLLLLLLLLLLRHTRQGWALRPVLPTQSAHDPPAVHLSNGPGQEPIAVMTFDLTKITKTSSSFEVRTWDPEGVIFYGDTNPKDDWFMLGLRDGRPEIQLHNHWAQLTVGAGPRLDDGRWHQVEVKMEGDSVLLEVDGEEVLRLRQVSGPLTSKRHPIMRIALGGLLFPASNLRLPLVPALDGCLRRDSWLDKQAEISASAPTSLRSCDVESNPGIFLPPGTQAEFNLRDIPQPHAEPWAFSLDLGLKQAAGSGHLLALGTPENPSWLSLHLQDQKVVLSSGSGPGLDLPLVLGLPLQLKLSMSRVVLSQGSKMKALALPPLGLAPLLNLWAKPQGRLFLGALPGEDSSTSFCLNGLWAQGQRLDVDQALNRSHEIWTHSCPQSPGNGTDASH
Briefly: Binding affinity to human sex hormone binding globulin at 20 uCi after 60 mins by reversed phase HPLC analysis. The format is ADME. The note with it: 1 h.

In data set [14] the test system is Blood. Briefly: Biodistribution in blood of athymic NCr mouse xenografted with human OVCAR-3 cells assessed per gram of tissue at 0.25 mCi, ip administered 31 days after tumor implantation as single bolus dose measured 55 days after implantation by gamma counting in presence of SHBG. The format is ADME, organism-based. The note with it: in vivo. In short, it runs like this:
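Mice given one ip bolus of 0.25 mCi co-injected with SHBG; blood, tumor cells, solid tumors and normal tissues taken at necropsy and counted; %ID/g decay-corrected.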

In data set [15] the test system is OVCAR-3. Kind of data set: Cellular uptake in human OVCAR-3 cells expressing androgen receptor after 24 hrs. The format is ADME, cell-based. To be noted: ovcar-3, 24 h. In short, it runs like this: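 NIH:OVCAR-3 cells in complete RPMI-1640 exposed to the radioligand for 24 h (concentration series) or at 1.75 μCi/mL for set times; medium then replaced and cells cultured further 24–48 h; whole-cell and DNA uptake in cpm/cell.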

Data set [16] is described as follows: Biodistribution in small intestine of athymic NCr mouse xenografted with human OVCAR-3 cells assessed per gram of tissue at an average 39.5 uCi/dose, ip administered 9 days after tumor implantation as six fractionated doses every 4 days measured after 2 weeks of last dose by gamma counting. The format is ADME, organism-based. The note with it: in vivo, 336 h. In short, it runs like this: (§1)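 OVCAR-3-bearing and healthy athymic mice given fractionated ip doses on the six-dose every-4-days schedule; tissues, tumor and lavaged cells γ-counted at necropsy, %ID/g; DNA-bound 125I in cells measured as cpm/cell.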

In data set [17] the test system is Blood. Kind of data set: Biodistribution in blood of athymic NCr mouse xenografted with human OVCAR-3 cells assessed per gram of tissue at an average 39.5 uCi/dose, ip administered 9 days after tumor implantation as six fractionated doses every 4 days measured after 2 weeks of last dose by gamma counting. The format is ADME, organism-based. To be noted: in vivo, 336 h. The gist of the method:
as §1

The nature of data set [18]: Biodistribution in large intestine of athymic NCr mouse xenografted with human OVCAR-3 cells assessed per gram of tissue at an average 39.5 uCi/dose, ip administered 9 days after tumor implantation as six fractionated doses every 4 days measured after 2 weeks of last dose by gamma counting. The format is ADME, organism-based. To be noted: in vivo, 336 h. The gist of the method:
as §1

The values that follow come from ChEMBL document CHEMBL1155242, “Radiolabeled 5-iodo-3'-O-(17beta-succinyl-5alpha-androstan-3-one)-2'-deoxyuridine and its 5'-monophosphate for imaging and therapy of androgen receptor-positive cancers: synthesis and biological evaluation” (J Med Chem, 2009).

`C[C@]12CCC(=O)C[C@@H]1CC[C@@H]1[C@@H]2CC[C@]2(C)[C@@H](OC(=O)CCC(=O)O[C@H]3C[C@H](n4cc([125I])c(=O)[nH]c4=O)O[C@@H]3CO)CC[C@@H]12`: the Drug uptake is 1 %ID in [1] and 29% in data set [3]. Also, the Ratio in data set [2] was 11.9; in data set [4] it was 21.8; in data set [6], 42.2; in [7], 24.8; in data set [11], 29.9. In addition, the “fold change (FC)” value in data set [5] was found to be 10. In addition, the t1/2 was found to be 26 h in data set [8] and 5.7 h in data set [9]. Moreover, in data set [10], the result was Active. For the same compound, the remaining at 6 h, 12.2 uCi in data set [12] amounted to 90%.
Regarding `C[C@]12CCC(=O)C[C@@H]1CC[C@@H]1[C@@H]2CC[C@]2(C)[C@@H](OC(=O)CCC(=O)O[C@H]3C[C@H](n4cc([125I])c(=O)[nH]c4=O)O[C@@H]3COP(=O)(O)O)CC[C@@H]12`, the result in data set [13] was Active. Moreover, the Drug uptake in data set [14] is on record as 0.057 %ID; in data set [15] it was “Dose-dependent effect”; in [16], 0.011 %ID; in [17], 0.003 %ID; in [18], 0.008 %ID.
